# Measurements: PubChem BioAssay AID561 (The Scripps Research Institute Molecular Screening Center, 2006)
# The whole screen tested about 65,000 compounds, of which about 280 (0.43%) were called active.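 How the source made its calls: active means inhibition above the mean of all tested compounds plus 3 SD (cut at about 52% in these data); inactive means the rest.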 The entries come from a sample that favours actives as a whole.
# Molecular target: Nuclear receptor ROR-alpha (Homo sapiens) (UniProt P35398)
# Sequence (P35398 whole entry, looked up): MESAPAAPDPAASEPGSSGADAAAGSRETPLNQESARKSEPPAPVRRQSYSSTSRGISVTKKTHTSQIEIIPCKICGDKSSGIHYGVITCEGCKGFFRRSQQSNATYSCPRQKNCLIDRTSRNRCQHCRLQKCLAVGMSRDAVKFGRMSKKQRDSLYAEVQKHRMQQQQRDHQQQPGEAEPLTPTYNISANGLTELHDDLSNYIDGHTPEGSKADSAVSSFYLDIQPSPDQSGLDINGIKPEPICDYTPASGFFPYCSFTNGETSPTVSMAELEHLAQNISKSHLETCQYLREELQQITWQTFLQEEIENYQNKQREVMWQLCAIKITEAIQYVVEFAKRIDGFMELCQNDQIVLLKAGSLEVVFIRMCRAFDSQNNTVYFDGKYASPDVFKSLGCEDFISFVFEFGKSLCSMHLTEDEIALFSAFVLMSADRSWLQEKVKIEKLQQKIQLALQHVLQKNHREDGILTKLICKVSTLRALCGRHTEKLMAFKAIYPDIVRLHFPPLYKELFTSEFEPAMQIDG
# Test: suppression of basal RORA-driven reporter transcription – cell-based, luminescence, primary screen (AID 561)
# Details: CHO-K1 Gal4-RORA LBD luciferase reporter, at 10 µM, active compounds read high
# Procedure, shortened: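 test system = CHO-K1 Gal4-RORA LBD luciferase reporter cells | dosing = 10 µM single point | times = 20 h compound treatment, 37 °C | signal = luciferase luminescence | read-out = % inhibition of basal luciferase versus +RORA/-RORA DMSO controls | benchmarks = mock-transfected cells as 100%, +RORA DMSO cells as 0% | replicates = tested once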
row,Structure (SMILES),inhibition
1,Cc1cccc(OCc2nnc(SCc3nc4cc(C(F)(F)F)ccc4c(=O)[nH]3)o2)c1,16.5% (inactive)
2,COc1ccccc1CNC(=O)C1CCN(c2nc3ccccc3o2)CC1,14% (inactive)
3,Cn1c(=O)c2c(nc(N3CCCCCC3)n2CC(O)COc2ccc(Cl)cc2)n(C)c1=O (stereo not drawn),-1% (inactive)
4,COc1ccc(Nc2oc(-c3ccccc3Cl)nc2C#N)cc1,-98.6% (inactive)
5,O=C(CNC(=O)c1ccco1)OCC(=O)c1ccccc1,10.7% (inactive)
6,CCOc1cc(C(=O)N2CCc3cc(OC)c(OC)cc3C2)ccc1OC(F)F,57.3% (active)
7,Cc1ccccc1OCC(=O)Nc1ccc(N2CCN(C(=O)C(C)C)CC2)c(Cl)c1,52% (active)
8,c1ccc(-n2ncc3c2ncn2c(CSc4nc5ccccc5s4)nnc32)cc1,25% (inactive)
9,CCC(CC)C(=O)Nc1cccc(C(=O)N2CCCC2)c1,-11% (inactive)
10,O=C(Nc1ccc(Cl)cn1)c1cnn2cccnc12,-62% (inactive)
11,COc1ccc(C)c2sc(=NC(=O)c3ccc(C#N)cc3)n(C)c12,-84.6% (inactive)
12,OC(COc1ccc2ccccc2c1)CN1CCOCC1 (stereo not drawn),-16.8% (inactive)
13,O=C(Nc1cccc(-c2nnc(-c3ccccc3)o2)c1)C1CCCO1 (stereo not drawn),-61.1% (inactive)
14,COC(=O)c1sc(NC(=O)c2csc3c2CCCC3)nc1C,-33.7% (inactive)
15,O=C(NC1=NCCS1)c1ccc(Cl)s1,-80.1% (inactive)
16,CCOC(=O)Nc1ccccc1N1C(=O)c2ccccc2C1=O,-13% (inactive)
17,CSc1cccc(NC(=O)C2CCCN2S(=O)(=O)c2ccc3c(c2)CCC(=O)N3)c1 (stereo not drawn),-14% (inactive)
18,O=C(Nc1ccc(Cl)cc1)c1ccsn1,-59.5% (inactive)
19,COCCCN(C(=O)Cn1ncc2c(=O)oc3ccc(C)cc3c21)C(C)c1ccncc1 (stereo not drawn),-5.6% (inactive)
20,O=C(O)CC(c1ccccc1)n1cnnn1 (stereo not drawn),15.8% (inactive)
21,Fc1ccccc1OCCSc1nc2ccccc2o1,-26.2% (inactive)
22,CCNS(=O)(=O)c1ccc(NC(=O)Nc2cccc(OC)c2)cc1,10% (inactive)
23,CN(Cc1ccccc1)c1nc2c(c(=O)[nH]c(=O)n2C)n1CCSc1nc2ccccc2[nH]1,-1.9% (inactive)
24,Cn1c(SCC(=O)Nc2cccc(O)c2)nnc1-c1ccc(S(=O)(=O)N2CCOCC2)cc1,-31.5% (inactive)
25,COc1ccc(-n2ncc3c(N4CCc5ccccc54)ncnc32)cc1,-50.3% (inactive)
26,CCOC(=O)CSc1nncc2ccc(OC)c(OC)c12,21% (inactive)
27,Cc1cccc(NC(=O)c2ccc3ccccc3n2)n1,-83% (inactive)
28,Cn1c(-c2ccco2)nc2cc3ccccc3cc21,68.8% (active)
